Active and inactive are the calls of the source. No cut-off for these calls is given here.
Experiments:
[1] = Cytotoxicity against HLF assessed as growth inhibition after 72 hrs by MTT assay; format: functional; conditions: Homo sapiens
HCT-116 [2] = assay: Cytotoxicity against human HCT116 cells assessed as growth inhibition after 72 hrs by MTT assay; format: functional, cell-based; conditions: HCT-116, 72 h
MDA-MB-231 = assay: Cytotoxicity against human MDA-MB-231 cells assessed as growth inhibition after 72 hrs by MTT assay; format: functional, cell-based; conditions: MDA-MB-231, 72 h
[3] = target: T1, DNA topoisomerase 1 (Homo sapiens) (UniProt P11387); assay: Inhibition of topoisomerase1 (unknown origin)-mediated pBR322 DNA relaxation at 50 uM after 15 mins by agarose gel electrophoresis
T1 sequence (whole entry): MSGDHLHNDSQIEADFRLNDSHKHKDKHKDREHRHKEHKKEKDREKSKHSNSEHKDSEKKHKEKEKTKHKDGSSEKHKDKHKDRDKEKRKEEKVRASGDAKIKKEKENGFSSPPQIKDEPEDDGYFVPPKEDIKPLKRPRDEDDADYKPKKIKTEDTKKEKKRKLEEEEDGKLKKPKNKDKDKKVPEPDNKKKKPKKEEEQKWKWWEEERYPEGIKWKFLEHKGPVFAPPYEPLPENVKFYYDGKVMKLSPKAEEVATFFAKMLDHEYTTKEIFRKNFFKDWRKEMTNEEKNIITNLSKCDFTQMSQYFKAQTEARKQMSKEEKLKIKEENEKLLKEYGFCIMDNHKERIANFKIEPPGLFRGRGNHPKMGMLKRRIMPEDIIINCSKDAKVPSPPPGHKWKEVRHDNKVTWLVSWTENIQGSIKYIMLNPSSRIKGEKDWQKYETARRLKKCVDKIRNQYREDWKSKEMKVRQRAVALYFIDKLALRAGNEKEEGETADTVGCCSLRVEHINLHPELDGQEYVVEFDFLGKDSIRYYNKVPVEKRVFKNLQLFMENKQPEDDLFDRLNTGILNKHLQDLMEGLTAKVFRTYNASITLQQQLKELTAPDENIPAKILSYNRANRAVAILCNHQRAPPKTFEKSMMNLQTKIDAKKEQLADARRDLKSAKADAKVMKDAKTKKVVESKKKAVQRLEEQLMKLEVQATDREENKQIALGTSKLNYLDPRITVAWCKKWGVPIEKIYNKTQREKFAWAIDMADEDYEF
Method in brief: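 Relaxation of supercoiled pBR322 plasmid by purified Top1 with compound at 50 μM; camptothecin 50 μM as reference; DNA-only and DNA + enzyme lanes as controls; gel read-out; repeated 3 times.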

[4] = target: DNA topoisomerase 2-alpha (Homo sapiens) (UniProt P11388); assay: Inhibition of topoisomerase-2alpha (unknown origin)-mediated pBR322 DNA relaxation at 50 uM after 30 mins by agarose gel electrophoresis
Method in brief: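 Purified Top2α relaxation of supercoiled pBR322 plasmid with compound at 50 μM; etoposide 50 μM as reference; DNA-only and DNA + enzyme lanes as controls; gel read-out; repeated 3 times.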

Histone deacetylase 1 = Histone deacetylase 1 (Homo sapiens, UniProt Q13547); assay: Inhibition of recombinant full length human HDAC1 (1 to 482) expressed in baculovirus infected insect Sf9 cells using fluorogenic HDAC substrate 3 after 30 mins by fluorescence assay
HCT-116 [5] = assay: Induction of apoptosis in human HCT116 cells at 5 uM after 24 hrs by annexin V-FITC/propidium iodide staining-based flow cytometric analysis relative to control; format: functional
HCT-116 [6] = assay: Induction of apoptosis in human HCT116 cells at 5 uM after 48 hrs by annexin V-FITC/propidium iodide staining-based flow cytometric analysis relative to control; format: functional
HCT-116 [7] = assay: Induction of apoptosis in human HCT116 cells assessed as early apoptotic cells at 5 uM after 24 hrs by annexin V-FITC/propidium iodide staining-based flow cytometric analysis (reference value: 2.27%); format: functional
Histone deacetylase 8 = target: T2, Histone deacetylase 8 (Homo sapiens, UniProt Q9BY41); assay: Inhibition of recombinant C-terminal His-tagged full length human HDAC8 expressed in baculovirus infected insect Sf9 cells using fluorogenic HDAC class 2a substrate after 30 mins by fluorescence assay
T2 sequence (Q9BY41 whole entry): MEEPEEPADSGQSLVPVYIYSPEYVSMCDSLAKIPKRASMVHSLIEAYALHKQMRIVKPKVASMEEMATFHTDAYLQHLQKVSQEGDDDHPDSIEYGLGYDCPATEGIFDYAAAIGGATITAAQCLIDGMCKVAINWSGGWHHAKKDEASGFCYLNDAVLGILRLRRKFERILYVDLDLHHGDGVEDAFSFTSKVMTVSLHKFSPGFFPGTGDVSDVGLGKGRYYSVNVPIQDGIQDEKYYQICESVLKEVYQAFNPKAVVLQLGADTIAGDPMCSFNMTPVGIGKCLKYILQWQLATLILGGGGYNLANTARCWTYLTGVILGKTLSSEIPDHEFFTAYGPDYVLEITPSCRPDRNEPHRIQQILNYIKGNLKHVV

[8] = target: T3, Protein deacetylase HDAC6 (Homo sapiens, UniProt Q9UBN7); assay: Inhibition of recombinant N-terminal GST-tagged full length human HDAC6 expressed in baculovirus infected insect Sf9 cells using fluorogenic HDAC substrate 3 after 30 mins by fluorescence assay
T3 sequence (Q9UBN7 whole entry): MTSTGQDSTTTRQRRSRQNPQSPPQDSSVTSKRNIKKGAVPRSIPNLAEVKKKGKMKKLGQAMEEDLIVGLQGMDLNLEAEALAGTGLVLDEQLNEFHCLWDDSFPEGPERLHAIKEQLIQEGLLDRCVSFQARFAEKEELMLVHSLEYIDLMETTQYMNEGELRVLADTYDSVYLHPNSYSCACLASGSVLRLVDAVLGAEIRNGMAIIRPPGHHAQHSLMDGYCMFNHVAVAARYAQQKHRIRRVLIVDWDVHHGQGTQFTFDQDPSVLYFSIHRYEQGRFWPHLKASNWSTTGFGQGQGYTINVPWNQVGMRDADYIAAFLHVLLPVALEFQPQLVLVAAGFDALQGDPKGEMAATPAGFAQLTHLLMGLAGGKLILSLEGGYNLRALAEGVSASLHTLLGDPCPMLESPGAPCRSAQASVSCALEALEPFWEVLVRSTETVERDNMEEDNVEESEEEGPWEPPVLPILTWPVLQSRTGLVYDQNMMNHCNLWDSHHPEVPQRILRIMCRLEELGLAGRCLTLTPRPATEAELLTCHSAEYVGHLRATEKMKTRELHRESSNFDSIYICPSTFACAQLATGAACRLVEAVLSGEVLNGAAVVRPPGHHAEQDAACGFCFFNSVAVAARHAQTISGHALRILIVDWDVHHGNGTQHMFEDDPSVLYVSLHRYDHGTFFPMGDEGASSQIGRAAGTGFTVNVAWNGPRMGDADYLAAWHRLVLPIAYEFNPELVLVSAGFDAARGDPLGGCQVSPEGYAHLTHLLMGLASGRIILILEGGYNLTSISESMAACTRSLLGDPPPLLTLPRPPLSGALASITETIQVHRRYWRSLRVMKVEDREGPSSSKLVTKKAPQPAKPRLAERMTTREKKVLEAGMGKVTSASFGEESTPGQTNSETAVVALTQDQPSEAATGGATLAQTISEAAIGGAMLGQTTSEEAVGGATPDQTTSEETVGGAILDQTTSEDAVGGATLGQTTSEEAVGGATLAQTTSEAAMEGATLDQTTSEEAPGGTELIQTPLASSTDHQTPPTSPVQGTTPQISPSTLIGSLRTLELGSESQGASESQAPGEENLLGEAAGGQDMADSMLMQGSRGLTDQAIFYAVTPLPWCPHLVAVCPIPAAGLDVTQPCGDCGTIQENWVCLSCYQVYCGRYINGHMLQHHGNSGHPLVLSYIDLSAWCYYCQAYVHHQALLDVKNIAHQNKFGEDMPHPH

[9] = target: Histone deacetylase 3/Nuclear receptor corepressor 2 (HDAC3/NCoR2) (Homo sapiens, UniProt O15379); assay: Inhibition of recombinant C-terminal His-tagged full length human HDAC3/NcoR2 complex expressed in baculovirus infected insect Sf9 cells using fluorogenic HDAC substrate 3 after 30 mins by fluorescence assay
Histone deacetylase 2 = Histone deacetylase 2 (Homo sapiens, UniProt Q92769); assay: Inhibition of recombinant C-terminal His-tagged full length human HDAC2 expressed in baculovirus infected insect Sf9 cells using fluorogenic HDAC substrate 3 after 30 mins by fluorescence assay; format: cell-based
HCT-116 [10] = assay: Induction of apoptosis in human HCT116 cells assessed as late apoptotic cells at 5 uM after 24 hrs by annexin V-FITC/propidium iodide staining-based flow cytometric analysis (reference value: 1.05%); format: functional
HCT-116 [11] = assay: Induction of apoptosis in human HCT116 cells assessed as necrotic cells at 5 uM after 24 hrs by annexin V-FITC/propidium iodide staining-based flow cytometric analysis (reference value: 8%); format: functional
HCT-116 [12] = assay: Induction of apoptosis in human HCT116 cells assessed as early apoptotic cells at 5 uM after 48 hrs by annexin V-FITC/propidium iodide staining-based flow cytometric analysis (reference value: 2.76%); format: functional
HCT-116 [13] = assay: Induction of apoptosis in human HCT116 cells assessed as late apoptotic cells at 5 uM after 48 hrs by annexin V-FITC/propidium iodide staining-based flow cytometric analysis (reference value: 3.03%); format: functional
HCT-116 [14] = assay: Induction of apoptosis in human HCT116 cells assessed as necrotic cells at 5 uM after 48 hrs by annexin V-FITC/propidium iodide staining-based flow cytometric analysis (reference value: 5.25%); format: functional
[15] = target: Histone deacetylase (Homo sapiens) (UniProt Q13547+O15379+Q9UBN7+Q92769+Q9UQL6+Q8WUI4+Q9BY41+Q96DB2+P56524+Q9UKV0+Q969S8); assay: Inhibition of HDAC in human HCT116 cells assessed as induction of histone H3 hyperacetylation at 2.5 to 5 uM after 24 to 48 hrs by Western blot analysis; format: cell-based; conditions: HCT-116
Method in brief: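 HCT116 cells treated 24 h with compound at 2.5 or 5 μM alongside an untreated control; lysates probed by Western blot for acetylated histone H3.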

Histone deacetylase 1, sequence (Q13547 whole entry): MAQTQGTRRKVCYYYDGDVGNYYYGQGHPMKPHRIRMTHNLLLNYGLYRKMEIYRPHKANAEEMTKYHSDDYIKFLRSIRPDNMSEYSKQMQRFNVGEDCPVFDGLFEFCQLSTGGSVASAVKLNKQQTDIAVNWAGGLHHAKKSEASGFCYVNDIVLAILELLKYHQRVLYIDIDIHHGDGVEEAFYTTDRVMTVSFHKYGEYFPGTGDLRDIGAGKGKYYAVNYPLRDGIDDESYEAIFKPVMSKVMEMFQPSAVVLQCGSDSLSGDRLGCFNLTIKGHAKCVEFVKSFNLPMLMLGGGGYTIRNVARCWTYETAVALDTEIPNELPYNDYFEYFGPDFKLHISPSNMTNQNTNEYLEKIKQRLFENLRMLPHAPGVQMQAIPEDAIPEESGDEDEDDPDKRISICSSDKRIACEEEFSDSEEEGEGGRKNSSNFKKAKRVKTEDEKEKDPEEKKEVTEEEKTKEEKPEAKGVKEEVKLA
DNA topoisomerase 2-alpha (Homo sapiens), sequence (P11388 whole entry): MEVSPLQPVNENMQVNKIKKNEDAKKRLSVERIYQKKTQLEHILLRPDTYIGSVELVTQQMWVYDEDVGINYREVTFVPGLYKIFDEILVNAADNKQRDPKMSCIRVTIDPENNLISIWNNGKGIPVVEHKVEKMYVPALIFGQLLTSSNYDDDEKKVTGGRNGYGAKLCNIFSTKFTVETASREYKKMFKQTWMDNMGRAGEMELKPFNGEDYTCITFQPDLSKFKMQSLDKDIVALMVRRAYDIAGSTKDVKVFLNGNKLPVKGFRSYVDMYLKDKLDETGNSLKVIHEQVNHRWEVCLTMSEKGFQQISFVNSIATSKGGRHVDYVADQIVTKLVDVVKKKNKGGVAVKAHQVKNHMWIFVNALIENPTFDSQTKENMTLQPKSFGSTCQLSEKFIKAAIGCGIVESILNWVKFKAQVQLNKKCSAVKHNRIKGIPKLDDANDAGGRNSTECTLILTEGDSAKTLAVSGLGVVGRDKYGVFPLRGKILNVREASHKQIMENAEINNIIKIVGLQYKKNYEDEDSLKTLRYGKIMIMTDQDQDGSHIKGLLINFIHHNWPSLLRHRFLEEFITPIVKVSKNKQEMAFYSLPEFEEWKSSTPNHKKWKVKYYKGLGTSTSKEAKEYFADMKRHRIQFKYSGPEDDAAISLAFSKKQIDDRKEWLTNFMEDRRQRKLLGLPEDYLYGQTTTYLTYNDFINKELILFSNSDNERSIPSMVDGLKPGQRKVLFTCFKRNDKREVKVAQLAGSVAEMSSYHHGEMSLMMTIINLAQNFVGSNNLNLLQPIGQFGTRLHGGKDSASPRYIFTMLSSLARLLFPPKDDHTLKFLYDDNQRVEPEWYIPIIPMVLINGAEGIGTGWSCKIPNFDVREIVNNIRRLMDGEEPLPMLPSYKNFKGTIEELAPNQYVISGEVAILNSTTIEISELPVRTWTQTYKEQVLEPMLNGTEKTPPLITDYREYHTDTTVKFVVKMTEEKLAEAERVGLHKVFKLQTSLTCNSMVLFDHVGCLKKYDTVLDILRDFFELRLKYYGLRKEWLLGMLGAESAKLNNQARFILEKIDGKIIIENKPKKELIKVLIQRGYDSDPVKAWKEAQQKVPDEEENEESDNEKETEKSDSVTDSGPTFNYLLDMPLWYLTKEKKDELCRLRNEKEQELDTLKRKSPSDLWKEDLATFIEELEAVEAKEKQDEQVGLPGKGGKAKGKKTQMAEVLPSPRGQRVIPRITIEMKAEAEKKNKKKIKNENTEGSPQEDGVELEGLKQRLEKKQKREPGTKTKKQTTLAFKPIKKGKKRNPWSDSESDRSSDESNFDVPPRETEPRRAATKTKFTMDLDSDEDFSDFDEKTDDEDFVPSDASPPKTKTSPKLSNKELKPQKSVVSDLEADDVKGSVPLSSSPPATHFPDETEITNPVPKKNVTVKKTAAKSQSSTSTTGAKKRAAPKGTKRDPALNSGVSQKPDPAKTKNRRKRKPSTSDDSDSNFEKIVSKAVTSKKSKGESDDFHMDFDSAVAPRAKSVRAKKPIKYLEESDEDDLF
Histone deacetylase 2, sequence (Q92769 whole entry): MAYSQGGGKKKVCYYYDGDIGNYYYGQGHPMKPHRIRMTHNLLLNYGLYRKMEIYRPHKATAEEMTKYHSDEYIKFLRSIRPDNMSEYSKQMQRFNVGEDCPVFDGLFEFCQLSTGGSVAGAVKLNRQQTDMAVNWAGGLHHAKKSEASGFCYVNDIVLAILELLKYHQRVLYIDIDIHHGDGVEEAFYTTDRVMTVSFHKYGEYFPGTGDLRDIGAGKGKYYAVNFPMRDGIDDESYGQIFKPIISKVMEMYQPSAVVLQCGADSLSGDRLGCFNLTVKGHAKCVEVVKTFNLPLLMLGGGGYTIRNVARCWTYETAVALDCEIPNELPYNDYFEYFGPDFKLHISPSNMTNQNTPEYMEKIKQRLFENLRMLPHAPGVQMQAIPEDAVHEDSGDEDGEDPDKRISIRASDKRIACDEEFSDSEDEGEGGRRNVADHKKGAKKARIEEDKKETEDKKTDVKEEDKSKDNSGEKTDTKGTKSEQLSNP

CN1c2ccc(NCc3ccc(NC(=O)CCCCCCC(=O)NO)cc3)cc2C(=O)N2CCc3c([nH]c4ccc(O)cc34)C21 (centres undefined)
IC50 [1]: 13 µM
IC50 (HCT-116 [2]): 2.1 µM
IC50 (MDA-MB-231): 14 µM
inhibition [3]: Active
inhibition [4]: Active
IC50 (Histone deacetylase 1): 0.03 µM

CN1c2ccc(N)cc2C(=O)N2CCc3c([nH]c4ccc(O)cc34)C21 (centres undefined)
IC50 [1]: 0.47 µM
IC50 (HCT-116 [2]): 0.43 µM
IC50 (MDA-MB-231): 0.49 µM
inhibition [3]: Active
inhibition [4]: Active
Activity (HCT-116 [5]): 11.09%
Activity (HCT-116 [6]): 16.39%

CN1c2ccc(NCc3ccc(-c4noc(CCCCC(=O)NO)n4)cc3)cc2C(=O)N2CCc3c([nH]c4ccc(O)cc34)C21 (centres undefined)
IC50 [1]: 8.2 µM
IC50 (HCT-116 [2]): 3.7 µM
IC50 (MDA-MB-231): 5.9 µM
inhibition [3]: Active
inhibition [4]: Active
IC50 (Histone deacetylase 1): 0.19 µM

COc1cc([C@@H]2c3cc4c(cc3[C@@H](O[C@@H]3O[C@@H]5CO[C@@H](C)O[C@H]5[C@H](O)[C@H]3O)[C@H]3COC(=O)[C@H]23)OCO4)cc(OC)c1O
inhibition [4]: Active

CN1c2ccc(NCc3ccc(-c4nnc(CCCCCCC(=O)NO)o4)cc3)cc2C(=O)N2CCc3c([nH]c4ccc(O)cc34)C21 (centres undefined)
IC50 [1]: 6.1 µM
IC50 (HCT-116 [2]): 9.7 µM
IC50 (MDA-MB-231): 5.7 µM
inhibition [3]: Active
inhibition [4]: Active
IC50 (Histone deacetylase 1): 0.089 µM

CN1c2ccc(NCc3ccc(-c4noc(CCCCCCC(=O)NO)n4)cc3)cc2C(=O)N2CCc3c([nH]c4ccc(O)cc34)C21 (centres undefined)
Activity (HCT-116 [7]): 22.59%
IC50 [1]: 1.3 µM
IC50 (HCT-116 [2]): 0.41 µM
IC50 (MDA-MB-231): 2.3 µM
inhibition [3]: Active
inhibition [4]: Active
IC50 (Histone deacetylase 8): 2.5 µM
IC50 [8]: 0.013 µM
IC50 [9]: 0.071 µM
IC50 (Histone deacetylase 2): 0.275 µM
IC50 (Histone deacetylase 1): 0.024 µM
Activity (HCT-116 [10]): 16.73%
Activity (HCT-116 [11]): 2.68%
Activity (HCT-116 [12]): 29.76%
Activity (HCT-116 [13]): 42.14%
Activity (HCT-116 [14]): 7.96%
inhibition [15]: Active

O=C(CCCCCCC(=O)Nc1ccccc1)NO [VORINOSTAT]
Activity (HCT-116 [7]): 19.2%
Activity (HCT-116 [10]): 6.34%
Activity (HCT-116 [11]): 1.76%
Activity (HCT-116 [12]): 11.37%
Activity (HCT-116 [13]): 35.44%
Activity (HCT-116 [14]): 15.64%

COc1ccc2[nH]c3c(c2c1)CCN1C(=O)c2cc(NC(=O)CCCCC(=O)NO)ccc2N(C)C31 (centres undefined)
IC50 [1]: 62 µM
IC50 (HCT-116 [2]): 22 µM
IC50 (MDA-MB-231): 36 µM
inhibition [3]: inactive
inhibition [4]: Active
IC50 (Histone deacetylase 1): 0.275 µM

CN1c2ccc(NCc3ccc(-c4noc(CCCC(=O)NO)n4)cc3)cc2C(=O)N2CCc3c([nH]c4ccc(O)cc34)C21 (centres undefined)
IC50 [1]: 6.7 µM
IC50 (HCT-116 [2]): 3.5 µM
IC50 (MDA-MB-231): 16 µM
inhibition [3]: Active
inhibition [4]: Active
IC50 (Histone deacetylase 1): 0.321 µM

COc1ccc2[nH]c3c(c2c1)CCN1C(=O)c2cc(NC(=O)CCCCCC(=O)NO)ccc2N(C)C31 (centres undefined)
IC50 [1]: 68 µM
IC50 (HCT-116 [2]): 35 µM
IC50 (MDA-MB-231): 58 µM
inhibition [3]: inactive
inhibition [4]: Active
IC50 (Histone deacetylase 1): > 10 µM

CN1c2ccc(NCc3ccc(-c4nnc(CCCCC(=O)NO)o4)cc3)cc2C(=O)N2CCc3c([nH]c4ccc(O)cc34)C21 (centres undefined)
IC50 [1]: 26 µM
IC50 (HCT-116 [2]): 4.9 µM
IC50 (MDA-MB-231): 30 µM
inhibition [3]: Active
inhibition [4]: Active
IC50 (Histone deacetylase 1): 0.093 µM

CN1c2ccc(NCc3ccc(-c4nnc(CCCC(=O)NO)o4)cc3)cc2C(=O)N2CCc3c([nH]c4ccc(O)cc34)C21 (centres undefined)
IC50 [1]: > 168 µM
IC50 (HCT-116 [2]): 11 µM
IC50 (MDA-MB-231): > 168 µM
inhibition [3]: Active
inhibition [4]: Active
IC50 (Histone deacetylase 1): > 10 µM

From ChEMBL document CHEMBL3576845, “Discovery of Novel Multiacting Topoisomerase I/II and Histone Deacetylase Inhibitors” (ACS Med Chem Lett, 2015)
